Data on 31 compounds can be found in ChEMBL document CHEMBL1126171, “Synthesis of 2-(p-chlorobenzyl)-3-aryl-6-methoxybenzofurans as selective ligands for antiestrogen-binding sites. Effects on cell proliferation and cholesterol synthesis” (J Med Chem, 1992).

pIC50: −log10 of the molar value.

For assay [1], the target named is T1, Anti-estrogen binding site (AEBS) (Homo sapiens) (UniProt Q15125+Q9UBM7). The assay can be described thus: Relative binding affinity(RBA) against AEBS (Antiestrogen binding site) in rat liver. The format is functional, tissue-based. Particulars: target entry is the homologue from another species.
The target of assay [2] is T1, Anti-estrogen binding site (AEBS) (Homo sapiens). The experiment in a line: Relative binding affinity (RBA) against AEBS (Antiestrogen binding site) using N1-S1 cells. The assay is classed as functional, cell-based. To be noted: Rattus norvegicus.
Assay [3] addresses Estrogen receptor (Homo sapiens) (UniProt Q92731+P03372). The experiment in a line: Relative binding affinity(RBA) against Estrogen receptor using MCF-7 cells. To be noted: MCF7. The assay is classed as cell-based. The essentials:
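Competition for ER in MCF7 whole cells suspended in phosphate-buffered saline, 3 × 10^7 cells per duplicate aliquot. Incubated with 5 nM [3H]estradiol with or without 100-fold molar excess of competitor or diethylstilbestrol, then washed and counted as for the AEBS assay. Bound label reported as % of no-competitor control. Mean ± SEM of two experiments.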

The test system of assay [4] is EL4. The experiment in a line: Inhibition of [3H]thymidine incorporation into EL4 cell proliferation. The assay is classed as functional, cell-based. Particulars: Mus musculus, EL4, 48 h. The method, boiled down:
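Treated 48 h with compound; DNA synthesis measured by [3H]thymidine incorporation, cells harvested onto filters and counted. Mean ± SEM of two experiments.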
For orientation: Dividing cells build labelled thymidine or BrdU into new DNA.

The target in assay [5] is T1, Anti-estrogen binding site (AEBS) (Homo sapiens). The experiment in a line: Displacement of [3H]tamoxifen from AEBS of EL4 cells. The format is functional, cell-based. Particulars: Mus musculus. (Displacement assays read how much labelled ligand stays bound in the presence of the test substance.)
For assay [6] the target is unchanged. The experiment in a line: Effect on cholesterol biosynthesis in EL4 cells, 5 hr incubation with 0.25 mM [3H]acetate. The format is functional, cell-based. Particulars: Mus musculus. The method, boiled down: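 EL4 cells at 20 × 10^6 cells/mL in lipoprotein-poor RPMI given 0.25 mM [3H]acetate for 5 h, without or with compound (10^-6 M or 10^-4 M depending on compound); triplicates in two experiments. KOH/ethanol saponification at 95 °C with [14C]cholesterol recovery standard; petroleum ether extraction. Label in cholesterol as % of total cellular incorporation; % inhibition versus control; Student's t test.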

The subject of assay [7] is MCF7S. The assay can be described thus: (§1) Inhibition of [3H]thymidine incorporation into MCF-7 cells. The format is functional, cell-based. Particulars: Homo sapiens. The essentials: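 After 24 h, compound (final […], diluted from 1 mM ethanolic stock; solvent controls) and [3H]thymidine (37 kBq/well) added. Incubated 48 h, then trypsinized, harvested and counted. Mean ± SEM of two experiments.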

Assay [8] can be described thus: Percent of cell viability by trypan blue exclusion. The format is functional. The essentials:
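Viability of EL4 cells in the [3H]acetate cholesterol-synthesis incubations (20 × 10^6 cells/mL; 5 h or 48 h with compound at 10^-7 to 10^-4 M), estimated by trypan blue exclusion.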

Assay [9] addresses T1, Anti-estrogen binding site (AEBS) (Homo sapiens). The experiment in a line: Relative binding affinity (RBA) against AEBS (Antiestrogen binding site) in rat liver. The assay is classed as functional, tissue-based. To be noted: target entry is the homologue from another species.
For assay [10] the target is unchanged. The experiment in a line: Relative binding affinity(RBA) against AEBS (Antiestrogen binding site) using EL-4 cells. The format is functional, cell-based. Particulars: Mus musculus.
Assay [11] shares this target. The experiment in a line: Relative binding affinity(RBA) against AEBS (Antiestrogen binding site) in guinea pig uterus. To be noted: Cavia porcellus, target entry is the homologue from another species. The assay is classed as functional, tissue-based.
The target is the same in assay [12]. The experiment in a line: Relative binding affinity(RBA) against AEBS (Antiestrogen binding site) in chicken liver. To be noted: Gallus gallus; target entry is the homologue from another species.
For assay [13] the target is unchanged. The assay can be described thus: Effect on cholesterol biosynthesis in EL4 cells, 48 hr incubation with 0.25 mM [3H]acetate. The format is functional, cell-based. To be noted: Mus musculus. The essentials:
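EL4 cells at 20 × 10^6 cells/mL in lipoprotein-poor RPMI, incubated 48 h with 0.25 mM [3H]acetate ± 10^-7 M compound, in triplicate, two experiments. Stopped with KOH/ethanol, [14C]cholesterol added for recovery, saponified 95 °C 90 min. Nonsaponifiable lipids extracted in petroleum ether. Result as % of total incorporated label found in cholesterol; inhibition versus control; Student's t test.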

For assay [14], the system named is MCF7S. The description is as §1. Particulars: Homo sapiens. The format is functional, cell-based. The essentials: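 MCF7 cells in Hepes-buffered RPMI 1640 with 5% newborn calf serum, seeded 4500 per well. After 24 h, compound (final […], diluted from 1 mM ethanolic stock; solvent controls) and [3H]thymidine (37 kBq/well) added. Incubated 48 h, then trypsinized, harvested and counted. […] Mean ± SEM of two experiments.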
This is another data set of the same source.

Assay [15] deals with T1, Anti-estrogen binding site (AEBS) (Homo sapiens). The experiment in a line: Relative binding affinity(RBA) against AEBS (Antiestrogen binding site) using N1-S1 cells. The assay is classed as functional, cell-based. Particulars: Rattus norvegicus.
The target is the same in assay [16]. The experiment in a line: Relative binding affinity(RBA) against AEBS (Antiestrogen binding site) in N1-S1 cells.
Assay [17] has the same target. The experiment in a line: Relative binding affinity(RBA) against AEBS (Antiestrogen binding site) in N1-S1 cells. The format is functional, cell-based. Particulars: Rattus norvegicus.
For assay [18] the target is unchanged. The assay can be described thus: Relative binding affinity(RBA) against AEBS (Antiestrogen binding site) in MCF-7 cells. Particulars: target entry is the homologue from another species.

For `CN(C)CCOc1ccc(C2Oc3ccccc3C=C2c2ccccc2)cc1` (stereo not drawn), the relative binding affinity (RBA) in [1] was 98.
As for `COc1ccc2c(c1)OCC(c1ccc(F)cc1)=C2c1ccc(OCCN2CCCC2)cc1`, the relative binding affinity (RBA) in [2] was 176; in assay [3], less than 1.
As a reminder, the pIC50 is −log10 of the IC50, conventionally taken in molar units. With `COc1ccc2c(-c3ccc(OCCN4CCOCC4)cc3)c(Cc3ccc(Cl)cc3)oc2c1.Cl`, the pIC50 is 6.47 in assay [4] and 5.19 in assay [7]. Also, in [5], the relative binding affinity (RBA) was 1830. Further, the Activity in [6] is 0.11% [middle of 6 runs]. This compound gave a Cell viability in assay [8] of 79%.
`C=CC(C(=O)OCCN(CC)CC)(c1ccccc1)c1ccccc1` gave a relative binding affinity (RBA) in assay [9] of 10.
`COc1ccc2c(-c3ccc(OCCN(C)C)cc3)c(Cc3ccc(Cl)cc3)oc2c1`: the negative-log IC50 (pIC50) in assay [4] was 6.02; in [7], 5.30. This compound returned a relative binding affinity (RBA) in [5] of 391.
`COc1ccc2c(c1)OC(C)(C)[C@H](c1ccccc1)[C@H]2c1ccc(OCCN2CCCC2)cc1` came in with a relative binding affinity (RBA) in assay [1] of 19.
For the compound `COc1ccc2c(c1)OCC(c1ccc(Br)cc1)=C2c1ccc(OCCN2CCCC2)cc1`, the relative binding affinity (RBA) in assay [10] is 169; in assay [3], less than 1.
The compound `CC/C(=C(\c1ccccc1)c1ccc(OCCN2CCOCC2)cc1)c1ccccc1` registered a relative binding affinity (RBA) in assay [1] of 1170.
Regarding `COc1ccc2c(c1)OCC(c1ccc(Cl)cc1)=C2c1ccc(OCCN2CCCC2)cc1`, the relative binding affinity (RBA) is 257 in assay [10] and less than 1 in assay [3].
As to `COc1ccc2c(c1)CCC(c1ccccc1)=C2c1ccc(OCCN2CCCC2)cc1`, the relative binding affinity (RBA) in assay [11] came out at 124; in [1] it was 90; in [12], 183.
In [1], `COc1ccc2c(c1)OC(C)(C)[C@@H](c1ccccc1)[C@H]2c1ccc(OCCN2CCCC2)cc1` gave a relative binding affinity (RBA) of 46.
In assay [1], `CCN(CC)CCOc1cccc(C(=C2CCCCC2)c2cccc(O)c2)c1` gave a relative binding affinity (RBA) of 6.
For `Oc1cccc(C(=C2CCCCC2)c2cccc(OCCN3CCOCC3)c2)c1`, the relative binding affinity (RBA) in [1] is 25.
In assay [1], `COc1ccc2c(-c3ccc(OCCN4CCCC4)cc3)c(-c3ccccc3)oc2c1` registered a relative binding affinity (RBA) of 23.
In turn, `CN(C)CCOc1cccc(C(=C2CCCCC2)c2cccc(O)c2)c1` came in with a relative binding affinity (RBA) in [1] of 17.
For the compound `CCN(CC)CCOc1ccc(Cc2ccccc2)cc1`, the relative binding affinity (RBA) in assay [9] worked out at 0.06.
The compound `CC/C(=C(\c1ccccc1)c1ccc(OCCN2CCCC2)cc1)c1ccccc1` returned a relative binding affinity (RBA) in [1] of 434.
In assay [1], `Oc1cccc(C(=C2CCCCC2)c2cccc(OCCN3CCCCC3)c2)c1` yielded a relative binding affinity (RBA) of 10.
In the case of `CCN(CC)CCOC(=O)C(CC(C)C)(c1ccccc1)c1ccccc1`, in assay [9], the relative binding affinity (RBA) amounted to 5.
`CC/C(=C(\c1ccccc1)c1ccc(OCCN2CCN(C)CC2)cc1)c1ccccc1` returned a relative binding affinity (RBA) in assay [1] of 540.
For the compound `C1=C(c2ccccc2)C(c2ccc(OCCN3CCCC3)cc2)Oc2ccccc21` (stereo not drawn), the relative binding affinity (RBA) in assay [1] amounted to 134.
As to `COc1ccc2c(-c3ccc(OCCN4CCCC4)cc3)c(Cc3ccc(Cl)cc3)oc2c1.Cl`, the results for the negative-log IC50 (pIC50) in [4] and in assay [14] were 6.32 and 5.64, respectively. Besides, the relative binding affinity (RBA) in [5] was 268. The Activity in [13] was 0.32% [middle of 5 runs]; in assay [6] it was 0.12% [middle of 6 runs]. In assay [8], this compound came in with a Cell viability of 91%.
For `COc1ccc2c(c1)OCC(c1ccc(F)cc1)=C2c1ccc(OCCN2CCOCC2)cc1`, the relative binding affinity (RBA) in assay [15] is 68; in assay [3] it was less than 1.
As for `CC/C(=C(\c1ccccc1)c1ccc(OCCN(CC)CC)cc1)c1ccccc1`, the relative binding affinity (RBA) in [9] was 21; in [16], 46.
Take `COc1ccc2c(c1)OCC(c1ccc(F)cc1)=C2c1ccc(OCCN2CCCCC2)cc1`: the relative binding affinity (RBA) in assay [2] was 161; in [3], less than 1.
In the case of `CCCC(C(=O)OCCN(CC)CC)(c1ccccc1)c1ccccc1`, the relative binding affinity (RBA) in assay [9] stood at 12.
`CCN(CC)CCOc1ccc(C2=C(c3ccc(F)cc3)COc3cc(OC)ccc32)cc1`: the relative binding affinity (RBA) in [17] is 106; in [3] it was less than 1.
Consider `COc1ccc2c(c1)OCC(c1ccccc1)=C2c1ccc(OCCN2CCCC2)cc1`, for which the relative binding affinity (RBA) in [10] was 557; in assay [3] it was less than 1.
Compound `C1=C(c2ccccc2)C(c2ccc(OCCN3CCCCC3)cc2)Oc2ccccc21` (stereo not drawn) displayed a relative binding affinity (RBA) in [1] of 225.
With `O=C(c1ccc(OCCN2CCCC2)cc1)c1c(-c2ccc(O)cc2)sc2cc(O)ccc12`, the values for the relative binding affinity (RBA) in assay [3] and in assay [18] were 115 and 19, respectively.
Turning to `CCN(CC)CCOc1ccc(C(C)(C)C)cc1`, in [1], the relative binding affinity (RBA) came out at 0.08.
